Shown are actives, neighbours in structure and some others; about 1.8% of the full set was active somewhere.
M4 ag: human M4 muscarinic receptor agonists, primary screen, CHO-K1 cells, Fluo-8 calcium fluorescence; Muscarinic acetylcholine receptor M4 (Homo sapiens), P08173; CHO-K1 hM4/Gqi5; vehicle 0%, full acetylcholine response 100%; activation, % at 3 µM; 0.14% of 360,000 active;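 active means activation above the run mean over all test wells plus 3 SD, cut at about 32% in these data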;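 further: peak over basal fluorescence ratio per well then scaled between controls; 0% = DMSO wells and 100% = acetylcholine at EC100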
Target sequence (P08173 whole entry, looked up): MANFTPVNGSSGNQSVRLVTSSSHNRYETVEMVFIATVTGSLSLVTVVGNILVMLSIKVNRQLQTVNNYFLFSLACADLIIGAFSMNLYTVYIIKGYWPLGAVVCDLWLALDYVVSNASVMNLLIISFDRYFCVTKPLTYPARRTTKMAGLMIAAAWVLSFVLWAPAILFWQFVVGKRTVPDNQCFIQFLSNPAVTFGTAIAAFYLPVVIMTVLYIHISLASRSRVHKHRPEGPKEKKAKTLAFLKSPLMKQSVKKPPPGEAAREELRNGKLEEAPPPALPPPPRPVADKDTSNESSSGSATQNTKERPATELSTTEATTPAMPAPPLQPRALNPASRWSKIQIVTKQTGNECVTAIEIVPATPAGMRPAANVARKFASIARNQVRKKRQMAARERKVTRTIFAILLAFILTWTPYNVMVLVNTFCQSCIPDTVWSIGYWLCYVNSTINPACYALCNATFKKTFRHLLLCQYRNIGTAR
M4 PAM: human M4 muscarinic receptor positive allosteric modulators, primary screen, CHO-K1 cells, Fluo-8 calcium fluorescence. 0.4% of 360,000 active. Muscarinic acetylcholine receptor M4 (Homo sapiens), P08173. CHO-K1 hM4/Gqi5, ACh EC20; 0% = ACh EC20, 100% = maximal ACh. AID 624126, 2012. activation, % at 3 µM;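 active means activation above its plate's cutoff, the mean activation of sample wells plus 3 SD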
M4 antag: human M4 muscarinic receptor antagonists, primary screen, CHO cells, Fluo-8 calcium fluorescence. CHO-hM4 cells, ACh EC80. 0.73% of 360,000 active. AID 624125, 2012. inhibition, % at 3 µM. Muscarinic acetylcholine receptor M4 (Homo sapiens), P08173;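 active means inhibition above its plate's cutoff, the mean inhibition of sample wells plus 3 SD, cut at about 27% in these data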;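 further: 0% = acetylcholine EC80 with DMSO and 100% = DMSO without agonist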
CHRM5 PAM: human M5 muscarinic receptor positive allosteric modulators, primary screen, CHO-K1 cells, Fluo-8 calcium fluorescence; Muscarinic acetylcholine receptor M5 (Homo sapiens), P08912; CHO-K1 hM5, ACh EC20 PAM; 0% = ACh EC20, 100% = ACh EC100; activation, % at 3 µM; 0.3% of 360,000 active; AID 624038, 2012;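 active means activation above the run cutoff, the mean activation of all test compounds plus 3 SD, cut at about 18% in these data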
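system = human M5 receptor in CHO-K1 cells | reagent = EC20 acetylcholine as agonist stimulus | compound dosing = single-point, 3 µM nominal | incubation = Fluo-8 loading 80 min at 37 °C plus 30 min room temperature | detection = Fluo-8 calcium dye fluorescence, kinetic read | benchmarks = low control EC20 acetylcholine (0%), high control EC100 acetylcholine (100%)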
CHRM5 antagonist: human M5 muscarinic receptor antagonists, primary screen, CHO cells, Fluo-8 calcium fluorescence | Muscarinic acetylcholine receptor M5 (Homo sapiens), P08912 | CHO-hM5 cells, ACh EC80 | inhibition, % at 3 µM | 0.59% of 360,000 active;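 active means inhibition above a per-plate cutoff, the mean of that plate's test compounds plus 3 SD, cut at about 27% in these data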;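 further: 0% = acetylcholine EC80 with DMSO and 100% = DMSO without agonist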
CHRM5 agonist: human M5 muscarinic receptor agonists, primary screen, CHO-K1 cells, Fluo-8 calcium fluorescence; Muscarinic acetylcholine receptor M5 (Homo sapiens), P08912; CHO-K1 hM5 cells; 0% DMSO wells, 100% maximal acetylcholine response; activation, % at 3 µM; 0.19% of 360,000 active; AID 624037, 2012;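 active means activation above the run's mean over test compounds plus 3 SD, cut at about 23% in these data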;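 further: signal is peak over basal fluorescence ratio across the kinetic read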
* hit, by the source's call.

SMILES	M4 ag	M4 PAM	M4 antag	CHRM5 PAM	CHRM5 antagonist	CHRM5 agonist
COC(=O)C1CCN(Cc2ccc(C)cc2)CC1	0	2	-2	-4	5	-3
CN(C)CCOc1ccc(-c2c(-c3ccsc3)sc3ccccc23)cc1	3	4	20	-3	11	-2
O=C(NC(NC(=S)Nc1ccc(Cl)cc1)C(Cl)(Cl)Cl)c1ccco1 (stereo unspecified)	12	-1	0	-16	20	9
Cc1ccccc1NCC(=O)N/N=C/c1c[nH]c2ccccc12	6	-5	-2	-5	2	-2
CC1=CC(C/C(C)=C/COc2ccc3ccc(=O)oc3c2)OC1=O (stereo unspecified)	9	35*	-15	-2	7	1
C[C@H]1CN(c2ccccc2)C(=O)[C@@H]1CC(=O)Nc1ccc(Br)cc1	12	0	0	-10	27*	4
CCN(CC)S(=O)(=O)c1ccc(N2CCOCC2)c(NC(=O)c2ccc3ccccc3c2)c1	1	13	-4	1	4	1
O=[N+]([O-])c1cccc(/C=N/Nc2nnc(-c3ccccc3)c(-c3ccccc3)n2)c1	1	34*	-12	-3	-1	-1
O=C(Nc1cccc(Br)c1)C1CCCC1	0	14*	-4	-5	12	-6
CC1CCCN(C(=S)NCCc2ccccc2)C1 (stereo unspecified)	0	5	-6	19*	-9	-7
COc1ccc(N2CCN(c3ncnc4c3[nH]c3ccccc34)CC2)cc1	23	-11	28*	-21	28*	8
OC(CCCN1CCCCC1)(c1ccccc1)c1ccccc1	1	-18	47*	-18	24	-1
COc1ccc(-c2cc(CNC(=O)CCl)on2)cc1	3	8	-14	19*	-7	0
CCN(CC)CCn1c(NCc2cccc(OC)c2OC)nc2ccccc21	0	0	9	-11	31*	-5
Cc1ccc(S(=O)(=O)N(C)C[C@H]2OCc3cnnn3CCCC(=O)N([C@@H](C)CO)C[C@H]2C)cc1	0	-2	-11	4	-11	0
COc1ccc(CNS(=O)(=O)c2c(C(=O)N3CCCCC3)c(C)n(C)c2C)cc1	2	11	-5	-4	4	-6
O=C(NCc1cccc(F)c1)c1cccc2c1C(=O)c1ccc(N3CCC(Cc4ccccc4)CC3)cc1S2(=O)=O	12	-2	2	-6	28*	14
N#CCC(=O)N1CCN(C(c2ccccc2)c2ccccc2)CC1	-1	-8	5	-7	12	-16
NS(=O)(=O)c1ccc(Nc2nc(-c3ccc4ccccc4c3)cs2)cc1	7	6	37*	8	4	20
O=c1cc(-c2ccc(O)cc2)oc2ccccc12	2	-2	-6	-7	5	3
CCOc1cc(S(=O)(=O)NCc2ccncc2)ccc1Cl	23	-16	36*	-15	60*	5
CCCCCCSc1cccc(-c2nc3ccc(C)cn3c2NCc2ccccc2)c1	5	-9	14	-3	14	-2
Cc1ccccc1NC(=O)CCC(=O)N/N=C/c1cccnc1	1	5	1	-4	12	-4
S=C(Nc1ccc(Cl)cc1Cl)N1CCOCC1	1	21*	6	3	-5	2
O=C(N/C(=C/c1cccnc1)C(=O)N1CCOCC1)c1ccccc1	1	21*	-8	2	5	-3
SMILES	M4 ag	M4 PAM	M4 antag	CHRM5 PAM	CHRM5 antagonist	CHRM5 agonist
CCCCCCN[C@H]1CCC2C3CC=C4C[C@@H](O)CC[C@]4(C)C3CC[C@@]21C (stereo partly specified)	12	-12	37*	-18	12	-10
O=C1CCCC2=C1C(c1cccc(O)c1)C1=C(N2)c2ccccc2C1=O (stereo unspecified)	0	-8	-3	18*	-10	5
CN(C)/C=C/c1onc(-c2c(F)cccc2Cl)c1C#N	0	12	0	28*	10	3
COc1ccc(C(=O)NNC2=NCCCCC2)cc1	1	-4	4	2	11	-4
CN(C)CCCNC(=O)C[C@H]1C[C@H](C(=O)N2CCCCC2)[C@@]2(CCc3ccccc3)c3[nH]c4ccc(Cl)cc4c3CCN2C1=O	-1	0	7	4	-7	-3
COC(=O)c1c(NC(=O)c2ccccc2)sc2c1CC(C)(C)NC2(C)C	1	-3	0	-8	0	0
CC1OC(CC(=O)O)CC2=C1C(=O)c1c(O)cccc1C2=O (stereo unspecified)	6	8	36*	0	49*	23
Cc1cc(C)c2sc(NC(=O)C3=COCCO3)nc2c1	3	22*	-9	0	2	-1
CCOC(=O)Cc1nnc(NC(=O)CCc2ccccc2)s1	0	-4	10	-1	10	-1
O=S1(=O)CC(O)C(Nc2ccc(Cl)cc2)C1 (stereo unspecified)	1	2	1	-3	-7	1
O=NN(CCc1ccncc1)c1ccc(OCc2ccccc2)cc1	13	-11	12	-25	34*	-5
CCN(CC)C(=O)CSc1nnc(-c2ccccn2)n1-c1ccccc1OC	2	20	31*	11	-14	2
Cc1noc(C)c1CSCC(=O)N(C)CC(=O)Nc1ccccc1Br	1	-5	9	-1	1	2
CCOc1ccccc1NC(=O)Nc1ccc2c(c1)CCC2	0	20*	-4	10	0	-2
CC(=O)c1ccccn1	1	1	-10	0	3	2
